Assay [1] deals with Raji. As to the kind of experiment: Chemopreventive activity in human Raji cells assessed as inhibition of TPA-induced EBV-early antigen activation by measuring EBV-EA positive cells at 10 molar ratio/20 ng/ml of TPA after 48 hrs by immunofluorescence analysis. Format: cell-based. Also on record: scale not given: the % may be the effect or the level left. The note with it: human gammaherpesvirus 4. The method, boiled down:
(§1)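 Raji cells (EBV genome-carrying, virus non-producer; cultured in RPMI-1640 with 10% FBS) incubated 48 h at 37 °C with n-butyric acid (4 mM), TPA ([…] = 20 ng) and test compounds in DMSO. EBV-EA positive cells were detected by indirect immunofluorescence with NPC patient serum, counting ≥500 cells, triplicate. Results were expressed relative to the butyric acid+TPA control (100%). Viability was checked by Trypan blue.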

Assay [2] in a line: Chemopreventive activity in human Raji cells assessed as molar ratio of compound required to inhibit 50% of control of inhibition of TPA-induced EBV-early antigen activation after 48 hrs by immunofluorescence analysis. The class given is cell-based, human gammaherpesvirus 4. The method, boiled down:
as §1

The test system of assay [3] is Raji. Put plainly: Chemopreventive activity in human Raji cells assessed as inhibition of TPA-induced EBV-early antigen activation by measuring EBV-EA positive cells at 100 molar ratio/20 ng/ml of TPA after 48 hrs by immunofluorescence analysis. The conditions noted are these: human gammaherpesvirus 4. The class given is cell-based. Also on record: scale not given: the % may be the effect or the level left. The method, boiled down: (§2)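 Raji cells (EBV genome-carrying, Burkitt's lymphoma-derived, virus non-producer), grown in RPMI-1640 with 10% FBS. Cells were incubated 48 h at 37 °C with n-butyric acid (4 mM), TPA ([…] = 20 ng, in DMSO) and test compound in DMSO at 10–1000 mol ratio/TPA. EBV-EA-positive cells were detected by indirect immunofluorescence using NPC patient serum, with at least 500 cells counted. Triplicates were run, expressed relative to the butyrate+TPA control (100%). Viability was checked by Trypan blue.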

The test system of assay [4] is Raji. Put plainly: Chemopreventive activity in human Raji cells assessed as inhibition of TPA-induced EBV-early antigen activation by measuring EBV-EA positive cells at 1000 molar ratio/20 ng/ml of TPA after 48 hrs by immunofluorescence analysis relative to control. Format: cell-based. Also on record: scale not given: the % may be the effect or the level left. The note with it: human gammaherpesvirus 4. Put shortly: as §2

For assay [5], the system named is Raji. As to the kind of experiment: Chemopreventive activity in human Raji cells assessed as inhibition of TPA-induced EBV-early antigen activation by measuring EBV-EA positive cells at 500 molar ratio/20 ng/ml of TPA after 48 hrs by immunofluorescence analysis. The class given is cell-based. Also on record: scale not given: the % may be the effect or the level left. The conditions noted are these: human gammaherpesvirus 4. Put shortly:
as §2

For assay [6], the species on record is Mus musculus. Put plainly: Inhibition of DMBA-TPA-induced carcinogenesis in mouse skin assessed as reduction of number of papilloma at 85 nmol after 8 weeks relative to control. The class given is functional. Further details: scale not given: the % may be the effect or the level left. Put shortly: (§3)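 Two-stage mouse skin model. Initiation used DMBA (390 nmol). Promotion used TPA (1.7 nmol) twice weekly, starting 1 week after initiation. Test compound (85 nmol) was given with TPA. Papilloma incidence (% of mice bearing papillomas) and average papillomas per mouse were monitored over 20 weeks against a TPA-alone control.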

The species entered for assay [7] is Mus musculus. Put plainly: Inhibition of DMBA-TPA-induced carcinogenesis in mouse skin assessed as reduction of number of papilloma at 85 nmol after 11 weeks relative to control. Format: functional. Further details: scale not given: the % may be the effect or the level left. Put shortly: as §3

As for `COc1cc(/C=C/C(=O)CC(=O)/C=C/c2ccc(O)c(OC)c2)ccc1O` [CURCUMIN], the Activity in the assay on Raji [1] was determined as 100%; in the assay on Raji [3], 81.7%; in the assay with Raji [4] it was 0%; with Raji [5] it was 22.8%. Further, the IC50 in assay [2] came to 341 molar ratio.
Consider `C=C(C)[C@@H]1CC[C@]2(C)[C@H](CC[C@@H]3[C@H]4[C@H](C(C)C)CC[C@]4(C(=O)NCCCCCCCNC(C)=O)CC[C@]32C)[C@@]1(C)CCC(=O)O`, for which the Activity in the assay with Raji [1] is 100%; in the assay with Raji [3], 76.3%; with Raji [4], 6.7%; in the assay with Raji [5] it was 50.2%. Also, the IC50 in assay [2] is recorded as 460 molar ratio.
Turning to `COC(=O)CC[C@]1(C)[C@H]2CC[C@@H]3[C@H]4[C@H](C(C)C)CC[C@]4(C(=O)O)CC[C@@]3(C)[C@]2(C)CC[C@H]1C(C)CO` (stereo partly drawn), the Activity is 0% in the assay listed under Mus musculus [6]; 96.3% in the assay on Raji [1]; 10% in the assay filed under Mus musculus [7]; 68.1% in the assay on Raji [3]; 0% in the assay on Raji [4]; 31.6% in the assay with Raji [5]. Moreover, the IC50 in assay [2] stood at 323 molar ratio.
In the case of `COC(=O)CC[C@]1(C)[C@H]2CC[C@@H]3[C@H]4[C@H](C(C)C)CC[C@]4(C(=O)O)CC[C@@]3(C)[C@]2(C)CC[C@H]1C(C)COC(C)=O` (stereo partly drawn), the Activity worked out at 98.2% in the assay with Raji [1], 68.8% in the assay on Raji [3], 0% in the assay with Raji [4] and 33.8% in the assay on Raji [5]. Also, the IC50 in assay [2] is listed as 335 molar ratio.
The corresponding values for `CC(=O)NCCCCCCCNC(=O)[C@]12CC[C@@H](C(C)C)[C@@H]1[C@H]1CC[C@@H]3[C@@](C)(CCC(=O)O)[C@H](C(C)CO)CC[C@@]3(C)[C@]1(C)CC2` (stereo partly drawn) are 100%, 77.5%, 6.6%, 52.1% and 471 molar ratio.
The corresponding values for `CC(=O)NCCCCCCCNC(=O)[C@]12CC[C@@H](C(C)C)[C@@H]1[C@H]1CC[C@@H]3[C@@]4(C)CCC(=O)OC(C)(C)[C@@H]4CC[C@@]3(C)[C@]1(C)CC2` are 100%, 83.2%, 15.3%, 61.4% and 523 molar ratio.
Regarding `COC(=O)CC[C@]1(C)[C@H]2CC[C@@H]3[C@H]4[C@H](C(C)C)CC[C@]4(C(=O)NCCCCCCCNC(C)=O)CC[C@@]3(C)[C@]2(C)CC[C@H]1C(C)COC(C)=O` (stereo partly drawn), the Activity with Raji [1] was found to be 100%; with Raji [3], 79.4%; with Raji [4], 7.8%; in the assay with Raji [5], 56%. Also, in assay [2], the IC50 turned out to be 490 molar ratio.
In the case of `COC(=O)CC[C@]1(C)[C@H]2CC[C@@H]3[C@H]4[C@H](C(C)C)CC[C@]4(C(=O)O)CC[C@@]3(C)[C@]2(C)CC[C@H]1C(C)COC(=O)CC(C)(C)C(=O)O` (stereo partly drawn), the Activity was determined as 100% in the assay on Raji [1], 71.3% with Raji [3], 3.7% in the assay on Raji [4] and 36.4% in the assay with Raji [5]. Also, the IC50 in assay [2] stood at 386 molar ratio.
The corresponding values for `C=C(C)[C@@H]1CC[C@]2(C)[C@H](CC[C@@H]3[C@H]4[C@H](C(C)C)CC[C@]4(C(=O)O)CC[C@]32C)[C@@]1(C)CCC(=O)OC` are 94.2%, 66.9%, 0%, 29.1% and 311 molar ratio.
The corresponding values for `CC(=O)NCCCCCCCNC(=O)[C@]12CC[C@@H](C(C)C)[C@@H]1[C@H]1CC[C@@H]3[C@@](C)(CCC(=O)O)[C@H](C(C)COC(=O)CC(C)(C)C(=O)O)CC[C@@]3(C)[C@]1(C)CC2` (stereo partly drawn) are 100%, 81.3%, 11.3%, 57.2% and 501 molar ratio.
As for `C=C(C)[C@@H]1CC[C@]2(C(=O)O)CC[C@]3(C)[C@H](CC[C@@H]4[C@@]5(C)CC[C@H](OC(=O)CC(C)(C)C(=O)O)C(C)(C)[C@@H]5CC[C@]43C)[C@@H]12` [BEVIRIMAT], in assay [2], the IC50 was 396 molar ratio. In addition, the Activity with Raji [3] is 74.2%; in the assay on Raji [4], 6.1%; in the assay with Raji [5], 36.1%.
For `C=C(C)[C@@H]1CC[C@]2(C)[C@H](CC[C@@H]3[C@H]4[C@H](C(C)C)CC[C@]4(C(=O)NCCCCCCCNC(C)=O)CC[C@]32C)[C@@]1(C)CCC(=O)OC`, the Activity was 100% in the assay with Raji [1], 77.2% in the assay on Raji [3], 7.1% in the assay on Raji [4] and 54.4% in the assay with Raji [5]. For the same compound, the IC50 in assay [2] is listed as 479 molar ratio.
On to `C=C(C)[C@@H]1CC[C@]2(C)[C@H](CC[C@@H]3[C@H]4[C@H](C(C)C)CC[C@]4(C(=O)O)CC[C@]32C)[C@@]1(C)CCC(=O)O`, for which the Activity in the assay filed under Mus musculus [6] stood at 0%; in the assay with Raji [1], 91.6%; in the assay filed under Mus musculus [7], 10%; in the assay with Raji [3], 65.1%; in the assay with Raji [4], 0%; with Raji [5] it was 26.6%. For the same compound, the IC50 in assay [2] came out at 295 molar ratio.

Source of the values: ChEMBL document CHEMBL3112405, “A-ring modified betulinic acid derivatives as potent cancer preventive agents” (Bioorg Med Chem Lett, 2014).
